According to ChEMBL document CHEMBL3875163, “Novel urea and bis-urea primaquine derivatives with hydroxyphenyl or halogenphenyl substituents: Synthesis and biological evaluation” (Eur J Med Chem, 2016):
pIC50: −log10 of the molar value. ≈ marks a conversion by molar mass, not a printed value.

What was measured:
[1] = Growth inhibition of human NCI-H460 cells after 72 hrs by MTT assay; assay type: functional, cell-based; details: NCI-H460, 72 h
Method in brief: (§1)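 Modified NCI DTP protocol: cells in DMEM with 10% FBS, 2 mM glutamine, antibiotics, 37 °C, 5% CO2; seeded 1 × 10^4 to 3 × 10^4 cells/ml on day 0, exposed to five 10-fold dilutions (10^-8 to 10^-4 M) for 72 h; solvent control. MTT read-out; quadruplicate points in three experiments; IC50 by linear regression of growth percentages bracketing 50%.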

Candida albicans = test: Antifungal activity against Candida albicans ATCC 90028 after 18 hrs by serial microdilution broth assay; assay type: functional; details: ATCC 90028, 18 h
Method in brief: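 Yeast microdilution in RPMI 1640 with glutamine plus 2% glucose, 1000 to 0.78125 µg/ml from 10 mg/ml DMSO stocks. Growth read with XTT (10 mg/ml) mixed 7:1 with menadione (1 mg/ml in acetone), absorbance at 540 nm. MIC taken as lowest concentration giving 50% growth inhibition versus untreated cells; tests in duplicate.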

Bacillus pumilus = test: Antibacterial activity against Bacillus pumilus NCTC 8241 after 18 hrs by serial microdilution broth assay; assay type: functional; details: NCTC 8241, 18 h
Method in brief: (§2)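 Broth microdilution MIC per EUCAST for aerobic bacteria in Mueller-Hinton broth, serial dilution 1000 to 0.78125 µg/ml from 10 mg/ml DMSO stocks. Inoculum from trypticase soy broth cultures (18 h, 37 °C), set to 0.5 McFarland in PBS pH 7.4, diluted 1:10. 18 h aerobic incubation at 35 °C in dark, then TTC 0.5 mg/ml for 3 h, HCl-isopropanol, A490. MIC = lowest concentration giving 50% inhibition versus untreated; duplicates.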

Staphylococcus aureus [2] = test: Antibacterial activity against methicillin sensitive Staphylococcus aureus ATCC 25213 after 18 hrs by serial microdilution broth assay; assay type: functional; details: ATCC 25213, 18 h; method in brief: as §2
Glycine max = test: Inhibition of soybean LOX assessed as reduction in conversion of sodium linoleate to 13-hydroperoxylinoleic acid at 1 x 10^-4 M relative to control
Method in brief: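 Soybean lipoxygenase incubated at room temperature with sodium linoleate (0.1 mM) and test compound (DMSO stocks); formation of 13-hydroperoxylinoleic acid read at 234 nm. Single-point screening at 1 × 10^-4 M; IC50 from several concentrations. At least triplicate.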

Staphylococcus aureus [3] = test: Antibacterial activity against methicillin resistant Staphylococcus aureus MFBF 10679 after 18 hrs by serial microdilution broth assay; assay type: functional; details: MFBF 10679, 18 h
Method in brief: (§3)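 EUCAST-based broth microdilution in Mueller-Hinton broth. Glycerol stock cultures grown in trypticase soy broth 18 h at 37 °C; inoculum in PBS pH 7.4 at 0.5 McFarland, diluted 1:10 in broth. Compounds from DMSO stocks, 1000 to 0.78125 µg/ml; 18 h aerobic, 35 °C, dark. TTC 0.5 mg/ml added, 3 h, then HCl/isopropanol, A490. MIC = lowest concentration giving 50% inhibition vs untreated; duplicates, averaged.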

Bacillus cereus = test: Antibacterial activity against Bacillus cereus ATCC 11778 after 18 hrs by serial microdilution broth assay; assay type: functional; details: ATCC 11778, 18 h; method in brief: as §2
[4] = Cytotoxicity against HEK cells assessed as reduction in cell viability at 12.5 to 200 ug/ml after 24 hrs by MTT assay; assay type: toxicity, cell-based; details: human, hek293, 24 h
Method in brief: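 HEK 293 cells, 5 × 10^3 per well, treated next day for 24 h with compound (range within 200 to 1.5625 µg/ml). MTT 0.5 mg/ml in DMEM/10% FBS, 4 h at 37 °C, 5% CO2; formazan in DMSO, A570. Viability as percent of untreated control; triplicates, three independent experiments.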

Staphylococcus aureus [5] = test: Antibacterial activity against methicillin sensitive Staphylococcus aureus ATCC 25923 after 18 hrs by serial microdilution broth assay; assay type: functional; details: ATCC 25923, 18 h; method in brief: as §3
Pseudomonas aeruginosa [6] = test: Antibacterial activity against multi-drug resistant Pseudomonas aeruginosa MFBF after 18 hrs by serial microdilution broth assay; assay type: functional; method in brief: as §3
[7] = Antioxidant activity assessed as inhibition of AAPH-induced linoleic acid lipid peroxidation at 1 x 10^-4 M by UV-absorbance method relative to control; assay type: functional
Method in brief: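 Linoleic acid peroxidation: 16 mM sodium linoleate dispersion in 0.05 M phosphate buffer pH 7.4 at 37 °C under air, initiated by AAPH (40 mM solution); compound at 1 × 10^-4 M; oxidation followed at 234 nm. At least triplicate.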

[8] = Growth inhibition of human HeLa cells after 72 hrs by MTT assay; assay type: functional, cell-based
[9] = Growth inhibition of mouse L1210 cells after 72 hrs by MTT assay; assay type: functional, cell-based; details: L1210, 72 h
Pseudomonas aeruginosa [10] = test: Antibacterial activity against Pseudomonas aeruginosa ATCC 9027 after 18 hrs by serial microdilution broth assay; assay type: functional; details: ATCC 9027, 18 h; method in brief: as §3
[11] = Growth inhibition of human SW620 cells after 72 hrs by MTT assay; assay type: functional, cell-based; details: SW-620, 72 h; method in brief: as §1
Escherichia coli = test: Antibacterial activity against Escherichia coli ATCC 10535 after 18 hrs by serial microdilution broth assay; assay type: functional; details: ATCC 10535, 18 h; method in brief: as §2
[12] = Antioxidant activity assessed as DPPH radical scavenging activity at 100 uM after 60 mins relative to control; assay type: functional
Method in brief: (§4)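 Compound in DMSO added to DPPH in absolute ethanol, 0.1 mM final; absorbance at 517 nm after 20 and 60 min at room temperature. At least triplicate.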

[13] = Antioxidant activity assessed as DPPH radical scavenging activity at 100 uM after 20 mins relative to control; assay type: functional; method in brief: as §4
[14] = Growth inhibition of human MIAPaCa2 cells after 72 hrs by MTT assay; assay type: functional, cell-based; details: MIA PaCa-2, 72 h
Enterococcus faecalis [15] = test: Antibacterial activity against vancomycin resistant Enterococcus faecalis MFBF 11419 after 18 hrs by serial microdilution broth assay; assay type: functional; details: MFBF 11419, 18 h; method in brief: as §3
Enterococcus faecalis [16] = test: Antibacterial activity against vancomycin susceptible Enterococcus faecalis ATCC 29212 after 18 hrs by serial microdilution broth assay; assay type: functional; details: ATCC 29212, 18 h; method in brief: as §2
[17] = Growth inhibition of human Molt4/C8 cells after 72 hrs by MTT assay; assay type: functional, cell-based; details: MOLT-4, 72 h
Staphylococcus aureus [18] = test: Antibacterial activity against Staphylococcus aureus ATCC 6538 after 18 hrs by serial microdilution broth assay; assay type: functional; details: ATCC 6538, 18 h; method in brief: as §2
[19] = Growth inhibition of human CEM cells after 72 hrs by MTT assay; assay type: functional, cell-based; details: CCRF-CEM
[20] = Growth inhibition of human MCF7 cells after 72 hrs by MTT assay; assay type: functional, cell-based; details: MCF7, 72 h; method in brief: as §1
Bacillus spizizenii = test: Antibacterial activity against Bacillus subtilis ATCC 6633 after 18 hrs by serial microdilution broth assay; assay type: functional; details: ATCC 6633, 18 h; method in brief: as §2
[21] = Hemolytic activity against human RBC at 100 ug/ml after 1 hr relative to control; assay type: ADME, cell-based, Erythrocyte; details: red blood cells (RBC), read-out: Activity
Staphylococcus aureus [22] = test: Antibacterial activity against methicillin resistant Staphylococcus aureus MFBF 10682 after 18 hrs by serial microdilution broth assay; assay type: functional; details: MFBF 10682, 18 h; method in brief: as §3
Pseudomonas aeruginosa [23] = test: Antibacterial activity against Pseudomonas aeruginosa ATCC 27853 after 18 hrs by serial microdilution broth assay; assay type: functional; details: ATCC 27853, 18 h; method in brief: as §2

Structure (SMILES)	pIC50 [1]	MIC50 (Candida albicans) [µg/mL]	MIC50 (Bacillus pumilus) [µg/mL]	MIC50 (Staphylococcus aureus [2]) [µg/mL]	inhibition (Glycine max) [%]	MIC50 (Staphylococcus aureus [3]) [µg/mL]	MIC50 (Bacillus cereus) [µg/mL]	Activity [4]	MIC50 (Staphylococcus aureus [5]) [µg/mL]	MIC50 (Pseudomonas aeruginosa [6]) [µg/mL]	inhibition [7] [%]	pIC50 [8]	pIC50 [9]	MIC50 (Pseudomonas aeruginosa [10]) [µg/mL]	pIC50 [11]	MIC50 (Escherichia coli) [µg/mL]	Activity [12] [%]	Activity [13] [%]	pIC50 [14]	MIC50 (Enterococcus faecalis [15]) [µg/mL]	also measured
COc1cc(NC(C)CCCNC(=O)Nc2ccc(C(F)(F)F)cc2)c2ncccc2c1 (stereo not drawn)	4.62	> 100	> 100	50 (≈ 112 µM)	22.4	> 100	> 100	Non-Toxic	35 (≈ 78.4 µM)	150 (≈ 336 µM)	67	5.08	5.13	100 (≈ 224 µM)	4.66	> 100	36.4	38.9	5.08	> 100	MIC50 (Enterococcus faecalis [16]): > 100 µg/mL; pIC50 [17]: 4.70; MIC50 (Staphylococcus aureus [18]): 25 µg/mL (≈ 56 µM); pIC50 [19]: 4.85; pIC50 [20]: 5.72; MIC50 (Bacillus spizizenii): > 100 µg/mL; hemolysis at 1 h, 100 ug/ml [21]: 7.85%; MIC50 (Staphylococcus aureus [22]): > 100 µg/mL; MIC50 (Pseudomonas aeruginosa [23]): 25 µg/mL (≈ 56 µM)
COc1cc(NC(C)CCCNC(=O)Nc2ccc(Br)cc2)c2ncccc2c1 (stereo not drawn)	4.52	> 100	100 (≈ 219 µM)	> 100	37.1	> 100	50 (≈ 109 µM)	Non-Toxic	> 100	100 (≈ 219 µM)	80.4	4.70	4.74	100 (≈ 219 µM)	4.64	> 100	46.4	46.2	4.64	> 100	MIC50 (Enterococcus faecalis [16]): > 100 µg/mL; pIC50 [17]: 4.60; MIC50 (Staphylococcus aureus [18]): 50 µg/mL (≈ 109 µM); pIC50 [19]: 4.64; pIC50 [20]: 5.59; MIC50 (Bacillus spizizenii): 25 µg/mL (≈ 54.7 µM); hemolysis at 1 h, 100 ug/ml [21]: < 1%; MIC50 (Staphylococcus aureus [22]): > 100 µg/mL; MIC50 (Pseudomonas aeruginosa [23]): 25 µg/mL (≈ 54.7 µM)
